Laboratory results published in PMC9298202 (Chemmedchem, 2021).
Read-outs that look alike come from different tables or passages of the source.

Assays:
[1] = system: Vero cells; assay: Cytotoxicity in Vero cells; assay type: cell-based; conditions: read-out: Vero cells toxicity IC50
Method in brief: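 Vero cells were grown in RPMI + 10% inactivated FBS at 37 °C in humidified 5% CO2. They were resuspended at 1×10^5 cells/mL, cultured 2 days, then given fresh medium with test compound for 72 h. Viability was read by flow cytometry. IC50 was derived by linear regression from Kc values; results average four determinations.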

[2] = system: Leishmania donovani promastigote forms; assay: In vitro activity on promastigote; assay type: cell-based; conditions: for Selectivity index Promastigote forms: L. donovani, IC50 macrophages toxicity/IC50 activity; for IC50: Leishmania donovani, read-out: Activity IC50 Promastigote forms
Method in brief: (§1)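 Extracellular promastigotes were tested at 1, 10, 25 and 200 µM, and IC50 was derived by linear regression from Kc values, averaging four determinations.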

[3] = system: Trypanosoma cruzi SN3 amastigote forms; assay: Amastigote assay, T. cruzi SN3; assay type: cell-based; conditions: for Selectivity index Amastigote forms: T. cruzi SN3, IC50 Vero cell toxicity/IC50 activity; for IC50: Trypanosoma cruzi, read-out: Activity IC50 Amastigote forms
Method in brief: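 Vero cells in RPMI + 10% inactivated FBS (37 °C, 5% CO2) were seeded at 1×10^4 cells/well on coverslips for 2 days. They were infected 10:1 with SN3 metacyclic forms, obtained by 12-day culture of epimastigotes at 28 °C in modified Grace's medium (~40% metacyclic). After 24 h, cells were washed and exposed to 6.25–100 µM for 72 h. Giemsa-stained amastigotes were counted; IC50 from four determinations; SI used Vero IC50.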

[4] = system: Trypanosoma cruzi SN3 trypomastigote forms; assay: Trypomastigote activity, T. cruzi SN3; assay type: cell-based; conditions: for Selectivity index Trypomastigote forms: T. cruzi SN3, IC50 Vero cell toxicity/IC50 activity; for IC50: Trypanosoma cruzi, read-out: Activity IC50 Trypomastigote forms
[5] = system: Leishmania infantum promastigote forms; assay: In vitro activity on promastigote; assay type: cell-based; conditions: for Selectivity index Promastigote forms: L. infantum, IC50 macrophages toxicity/IC50 activity; for IC50: Leishmania infantum, read-out: Activity IC50 Promastigote forms
[6] = system: Trypanosoma cruzi SN3 epimastigote forms; assay: Epimastigote assay, T. cruzi SN3; assay type: cell-based; conditions: for Selectivity index Epimastigote forms: T. cruzi SN3, IC50 Vero cell toxicity/IC50 activity; for IC50: Trypanosoma cruzi, read-out: Activity IC50 Epimastigote forms
Method in brief: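 SN3 epimastigotes (Rhodnius prolixus isolate, Colombia) were grown at 28 °C in Grace's Insect Medium + 10% inactivated FBS. Exponential-phase cells were plated at 5×10^4 parasites/well with test compound in MTL medium at 100, 50, 25, 12,5 and 6,25 µM. Counts after 72 h used a Neubauer chamber. IC50 came from linear regression of Kc values; SI = Vero IC50/epimastigote IC50.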

[7] = system: J774.2 macrophages; assay: Cytotoxicity in J774.2 macrophages; assay type: cell-based; conditions: read-out: Toxicity in macrophages IC50
[8] = system: Leishmania braziliensis promastigote forms; assay: In vitro activity on promastigote; assay type: cell-based; conditions: for Selectivity index Promastigote forms: L. braziliensis, IC50 macrophages toxicity/IC50 activity; for IC50: Leishmania braziliensis, read-out: Activity IC50 Promastigote forms
Method in brief: as §1

[9] = system: Leishmania infantum amastigote forms; assay: In vitro activity on amastigote; assay type: cell-based; conditions: for Selectivity index Amastigote forms: L. infantum, IC50 macrophages toxicity/IC50 activity; for IC50: Leishmania infantum, read-out: Activity IC50 Amastigote forms
[10] = system: Leishmania braziliensis amastigote forms; assay: In vitro activity on amastigote; assay type: cell-based; conditions: for Selectivity index Amastigote forms: L. braziliensis, IC50 macrophages toxicity/IC50 activity; for IC50: Leishmania braziliensis, read-out: Activity IC50 Amastigote forms
Method in brief: (§2)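 J774.2 macrophages were infected with promastigotes, which became intracellular amastigotes within 1 day; test compounds were then added. IC50 came from linear regression of Kc values at 1, 10, 25 and 200 µM, averaging four determinations.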

[11] = system: Leishmania donovani amastigote forms; assay: In vitro activity on amastigote; assay type: cell-based; conditions: for Selectivity index Amastigote forms: L. donovani, IC50 macrophages toxicity/IC50 activity; for IC50: Leishmania donovani, read-out: Activity IC50 Amastigote forms
Method in brief: as §2

[12] = system: Fe-SOD in L. infantum promastigotes; assay: Fe-SOD inhibition, L. infantum; assay type: biochemical, Leishmania infantum; conditions: extent reached in the tested concentration range (Figure 6)
Method in brief: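 Promastigotes or T. cruzi epimastigotes were grown in MTL (HBSS + 10% heat-inactivated FBS) at 26 °C to ~1×10^7/mL. Log-phase cells were pelleted and held 24 h at 27 °C to excrete SOD. Filtered supernatant was fractionated with 35% then 85% ammonium sulphate and desalted on Sephadex G-25. Activity was measured as NBT reduction (methionine, riboflavin, Triton X-100) at 560 nm before and after 10 min UV illumination.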

[13] = Chlorocebus sabaeus, Vero, 72 h
[14] = Vero cells after 72 h of culture
[15] = J774.2 macrophages after 72 h of culture (Table 1)

IC50 [2] [µM] | IC50 [5] [µM] | IC50 [6] [µM] | IC50 [8] [µM] | IC50 [9] [µM] | IC50 [10] [µM] | IC50 [11] [µM] | Compound | IC50 [1, 13] [µM] | Selectivity index Promastigote forms [2] | Selectivity index Promastigote forms [5] | Selectivity index Epimastigote forms [6] | IC50 ([7]; Mus musculus, J774.2, 72 h) [µM] | Selectivity index Promastigote forms [8] | Selectivity index Amastigote forms [9] | Selectivity index Amastigote forms [10] | Selectivity index Amastigote forms [11] | further results
52 ± 3.6 | 11.1 ± 0.4 | 102 ± 4.1 | 17.8 ± 1.4 | 10.7 ± 0.7 | 15 ± 0.9 | 44.7 ± 5.6 | c1ccc2c(NCCCn3ccnc3)nncc2c1 [1 f, 1‐[3‐(imidazol‐1‐yl)propylamino]phthalazine] | 156 ± 4.6 | 4 | 19 | 1 | 211 ± 10.3 | 12 | 20 | 14 | 5 | Selectivity index Amastigote forms [3]: 3; IC50 [3]: 44.3 ± 2.7 µM; Selectivity index Trypomastigote forms [4]: 4; IC50 [4]: 40.8 ± 3.1 µM
20.4 ± 2 | 27.7 ± 3 | 25.9 ± 1.2 | 29.1 ± 2.3 |  | 18.9 ± 1.6 |  | c1ccc2c(NCCc3c[nH]cn3)ncnc2c1 [3 a, N ‐[2‐(1H‐imidazol‐4‐yl)ethyl]‐quinazolin‐4‐amine] | 112 ± 4.8 | 3 | 2 | 4 | 65.2 ± 3.3 | 2 |  | 3 |  | Selectivity index Amastigote forms [3]: 17; IC50 [3]: 6.7 ± 0.8 µM; Selectivity index Trypomastigote forms [4]: 26; IC50 [4]: 4.3 ± 0.3 µM
10.7 ± 0.4 | 24.5 ± 2.5 | 30 ± 0.8 | 6.1 ± 0.5 |  | 5.3 ± 0.4 |  | Clc1nnc(NCCc2nc3ccccc3[nH]2)c2ccccc12 [2 b, N‐ [2‐(1H‐benzo[d]imidazol‐2‐yl)ethyl]‐4‐chlorophthalazin‐1‐amine] | 35 | 2 | 1(1) | 1 (1) | 25.2 ± 1.7 | 4 |  | 5 |  | 
57.4 ± 4.1 | 19.9 ± 1.1 | 30.5 ± 2.7 | 28.1 ± 0.4 |  |  |  | Clc1ccc(NCCc2c[nH]cn2)nn1 [1 c, N ‐(2‐(1H‐imidazol‐4‐yl)ethyl)‐6‐chloropyridazin‐3‐amine] | 39.6 ± 0.9 |  | 1 (1) | 1 (1) | 17.1 ± 1.7 | 1 (1) |  |  |  | 
 |  |  |  |  |  |  | N‐ [2‐(1H‐imidazol‐4‐yl)ethylamino]pyrazine [4 a] |  |  |  |  |  |  |  |  |  | IC50 [1, 14]: 31 ± 2.6 µM; IC50 [7, 15]: 21.9 ± 1.5 µM
22.4 ± 1.3 | 18.7 ± 1.4 | 20.1 ± 1.3 | 14.7 ± 0.6 |  |  |  | c1ccc2c(NCCc3cn4ccccc4n3)nnc(NCCc3cn4ccccc4n3)c2c1 [2 c, N 1,N4‐bis(2‐(imidazo[1,2‐a]pyridin‐2‐yl)ethyl)phthalazine‐1,4‐diamine] | 19.6 ± 0.7 |  |  | 1 (1) | 2.4 ± 0.1 |  |  |  |  | 
 |  |  |  |  |  |  | 1‐[3‐(imidazol‐1‐yl)propylamino]pyridazine [1 b] |  |  |  |  |  |  |  |  |  | IC50 [1, 14]: 43.6 ± 2.7 µM; IC50 [7, 15]: 18.6 ± 1 µM
11.9 ± 0.7 | 21.8 ± 2.3 | 19.6 ± 0.8 | 26.6 ± 5.4 |  |  |  | Clc1nnc(NCCc2cn3ccccc3n2)c2ccccc12 [2 d, 4‐chloro‐N‐(2‐(imidazo[1,2‐a]pyridin‐2‐yl)ethyl)phthalazin‐1‐amine] | 23.8 ± 2.1 |  |  | 1 (1) | 2.4 ± 0.3 |  |  |  |  | 
3.8 ± 0.3 | 5.8 ± 0.3 | 23.3 ± 0.7 | 3.7 ± 0.1 | 4 ± 0.4 | 4.1 ± 0.3 | 1.9 | c1cnc(NCCCCCn2ccnc2)cn1 [4 d, N ‐(5‐(1H‐imidazol‐1‐yl)pentyl)pyrazin‐2‐amine] | 37.2 ± 1.2 | 6 | 4 | 2 (2) | 22 ± 1.7 | 6 | 5 | 5 | 11 | 
3.6 ± 0.4 | 1.6 ± 0.2 | 15.7 ± 0.5 | 1.5 ± 0.2 | 2.7 ± 0.1 | 2.3 ± 0.2 | 2.5 | c1cnc(NCCCn2ccnc2)cn1 [4 b, N‐(3‐(1H‐imidazol‐1‐yl)propyl)pyrazin‐2‐amine] | 26.8 ± 0.9 | 7 | 15 | 2 (2) | 23.8 ± 1.9 | 16 | 9 | 10 | 9 | extent of inhibition of enzymatic activity [12]: more than 80%
20.6 ± 2.3 | 15.3 ± 0.5 | 11.8 ± 0.6 | 13.5 ± 0.3 |  |  |  | Clc1ccc(NCCCn2ccnc2)nn1 [1 d, N ‐(3‐(1H‐imidazol‐1‐yl)propyl)‐6‐chloropyridazin‐3‐amine] | 33.2 ± 2.8 | 1 (1) | 1 (1) | 3 (3) | 19.3 ± 1.1 | 1 |  |  |  | 
4.4 ± 0.2 | 19.9 ± 1.4 | 33.5 ± 1.6 | 5.8 ± 0.2 |  | 4.4 ± 0.3 |  | c1ccc2[nH]c(CCNc3nnc(NCCc4nc5ccccc5[nH]4)c4ccccc34)nc2c1 [2 a, N 1,N4‐bis[2‐(1H‐benzo[d]imidazol‐2‐yl)ethyl]phthalazine‐1,4‐diamine] | 38.7 ± 1.7 | 4 | 1(1) | 1 (1) | 18.7 ± 1 | 3 |  | 4 |  | 
 |  |  |  |  |  |  | Glucantime [reference compound] |  |  |  |  |  |  |  |  |  | IC50 [7, 15]: 15.2 ± 1 µM
 |  | 15.8 ± 1.1 |  |  |  |  | O=C(Cn1ccnc1[N+](=O)[O-])NCc1ccccc1 [BNZ, benznidazole, reference compound] | 13.6 ± 0.9 |  |  | 0.9 |  |  |  |  |  | Selectivity index Amastigote forms [3]: 0.6; IC50 [3]: 23.3 ± 4.6 µM; Selectivity index Trypomastigote forms [4]: 2.2; IC50 [4]: 6.2 ± 0.7 µM
7.4 ± 0.4 | 9.6 ± 0.8 | 17.9 ± 1.1 | 10.7 ± 1.1 | 5.8 ± 0.2 | 7.7 ± 0.5 | 5.5 ± 0.3 | c1cnc(NCCCCn2ccnc2)cn1 [4 c, N ‐(4‐(1H‐imidazol‐1‐yl)butyl)pyrazin‐2‐amine] | 29.8 ± 1.6 | 3 | 2 | 2 (2) | 22.3 ± 2.3 | 2 | 4 | 3 | 4 | 
9.6 ± 1.3 | 10.2 | 16.5 ± 0.6 | 14.5 ± 1.3 | 7.4 ± 0.3 | 8.1 ± 0.4 | 10.8 ± 1.1 | c1ccc2c(NCCc3c[nH]cn3)nncc2c1 [1 e, 1‐[2‐(1H‐imidazol‐4‐yl)ethylamino]phthalazine] | 350 ± 7.7 | 7 | 6 | 21 | 63.9 ± 3.6 | 4 | 9 | 8 | 6 | Selectivity index Amastigote forms [3]: 24; IC50 [3]: 14.7 ± 1.1 µM; Selectivity index Trypomastigote forms [4]: 22; IC50 [4]: 15.9 ± 1.2 µM
